Measured values reported in ChEMBL document CHEMBL1134345, “Coumarin and chromen-4-one analogues as tautomerase inhibitors of macrophage migration inhibitory factor: discovery and X-ray crystallography” (J Med Chem, 2001).

These compounds were tested against T1, Macrophage migration inhibitory factor (Homo sapiens, UniProt P14174) (assay: Inhibitory activity against tautomerase macrophage migration inhibitory factor (MIF)).
T1 sequence (P14174 whole entry): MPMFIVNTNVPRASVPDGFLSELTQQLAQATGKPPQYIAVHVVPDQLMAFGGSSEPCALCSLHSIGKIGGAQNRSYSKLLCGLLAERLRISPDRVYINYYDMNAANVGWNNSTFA
Procedure, shortened: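 Recombinant human MIF at 4 ug/mL final, in sodium phosphate buffer pH 6.0. Inhibitors were added in DMSO (1% v/v final). The reaction was started with freshly made D-dopachrome (D-DOPA oxidized with periodate, 1:2) at 0.25–0.5 mM. The A475 decrease was followed for 10 min. Initial rates were corrected for the uncatalyzed rate without MIF. Ki came from three-dimensional nonlinear regression.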

| SMILES | Ki [µM] | IC50 [µM] |
| --- | --- | --- |
| O=C(O)/C=C/c1ccc(O)cc1F | 2.6 | – |
| O=C(COC(=O)c1cc2ccccc2oc1=O)c1ccccc1 | 1.6 | – |
| N#Cc1cc2ccc(O)cc2oc1=O | 2.9 | – |
| O=c1oc2cc(O)ccc2cc1-c1nc(-c2ccc3c(c2)OCO3)cs1 | 1.5 | – |
| CN(C)c1ccc(/C=C2\C(=O)Oc3ccccc3C2=O)cc1 | 6.2 | – |
| CC(=O)c1cc2ccc(O)cc2oc1=O | 4.3 | – |
| O=c1oc2ccccc2cc1-c1csc(-c2cc3ccc(O)cc3oc2=O)n1 | 0.28 | – |
| CCOC(=O)CC(=O)c1cc2ccc(O)cc2oc1=O | 5.8 | – |
| O=c1oc2cc(O)ccc2cc1-c1ccccc1 | 0.47 | – |
| CCCCCCSC[C@H](NC(=O)CC[C@H](N)C(=O)O)C(=O)NCC(=O)O | – | 3300 |
| Cc1nc(-c2cc3ccc(O)cc3oc2=O)cs1 | 2.1 | – |
| Cc1csc(-c2cc3ccc(O)cc3oc2=O)n1 | 3.1 | – |
| NC(=S)c1cc2ccc(O)cc2oc1=O | 0.55 | – |
| CCCCCCS [HEXANETHIOL] | – | 17.4 |

The compounds below were run against T1, Macrophage migration inhibitory factor (assay: Binding activity towards the active site of macrophage migration inhibitory factor (MIF)).

| SMILES | Kd [µM] |
| --- | --- |
| CCCCCCSC[C@H](NC(=O)CC[C@H](N)C(=O)O)C(=O)NCC(=O)O | 2500 |
